The source of these data is ChEMBL document CHEMBL1144873, “An orally bioavailable oxime ether capsid binder with potent activity against human rhinovirus” (J Med Chem, 2003).

As usually defined, the CC50 is the concentration that lowers cell viability or growth by half. Lower therefore signals greater toxicity to the cells. As usually defined, the EC50 is the concentration at which the effect is half-maximal. A higher EC50 goes with lower potency in that assay. What is called inhibition is how much of the control response was suppressed. High values mean a response far below the control, low ones a response near the control.

Test [1] has as its system KB. Kind of test: (§1) Cellular toxicity in KB cells. The class given is functional. To be noted: Homo sapiens.
Test [2] concerns rhinovirus A2. Briefly: Anti-HRV activity against HRV-2 strain. To be noted: Rhinovirus A. Format: functional, organism-based, human rhinovirus type 2.
The subject of the next test is Human rhinovirus 1A. Briefly: Anti-HRV activity against HRV-1A strain. Format: functional, organism-based, human rhinovirus type 1. The method in brief: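 Cell-culture cytopathic effect (CPE) inhibition assay adapted from a microplate tissue-culture method. Each test was run in duplicate. EC50 was read both visually and by dye uptake. Results varied by generally no more than one dilution between duplicate runs and between read-out methods.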

A further test has as its system MRC5. Kind of test: Cellular toxicity in MRC-5 cells. Format: functional. To be noted: Homo sapiens.
The subject of test [3] is rhinovirus B14. Briefly: Anti-HRV activity against HRV-14 strain. Format: functional, organism-based, human rhinovirus type 14. As to conditions: Rhinovirus B.
Test [4] concerns KB. The description is as §1. The class given is functional. To be noted: Homo sapiens. This is another data set of the same source.
Test [5] concerns rhinovirus B14. Briefly: Anti-HRV activity against HRV serotype 14. The class given is functional, organism-based, human rhinovirus type 14. As to conditions: Rhinovirus B.
A further test deals with rhinovirus A39. Briefly: Anti-HRV activity against HRV serotype 39. The class given is functional, organism-based. To be noted: Rhinovirus A.
A further test has as its system rhinovirus B86. Kind of test: Anti-HRV activity against HRV serotype 86. To be noted: Rhinovirus B. Format: functional, organism-based.
For another test, the system named is rhinovirus A51. Kind of test: Anti-HRV activity against HRV serotype 51. As to conditions: Rhinovirus A. The class given is functional, organism-based.
The test system of another test is rhinovirus A16. Kind of test: Anti-HRV activity against HRV serotype 16. To be noted: Rhinovirus A. The class given is functional, organism-based.
A further test concerns rhinovirus A59. Briefly: Anti-HRV activity against HRV serotype 59. To be noted: Rhinovirus A. Format: functional, organism-based.
A further test relates to rhinovirus A29. Briefly: Anti-HRV activity against HRV serotype 29. The class given is functional, organism-based. To be noted: Rhinovirus A.
Another test relates to rhinovirus A89. Kind of test: Anti-HRV activity against HRV serotype 89. Format: functional, organism-based, human rhinovirus type 89. As to conditions: Rhinovirus A.
The test system of test [6] is KB. Kind of test: Cellular toxicity against KB cells in HRV-14 strain. The class given is functional. To be noted: Homo sapiens.
Another test deals with rhinovirus A9. Kind of test: Anti-HRV activity against HRV serotype 9. Format: functional, organism-based. To be noted: Rhinovirus A.
Another test concerns rhinovirus A85. Kind of test: Anti-HRV activity against HRV serotype 85. To be noted: Rhinovirus A. Format: functional, organism-based.
The next test relates to rhinovirus A63. Kind of test: Anti-HRV activity against HRV serotype 63. The class given is functional, organism-based. To be noted: Rhinovirus A.
A further test concerns Human rhinovirus sp. Briefly: Percent inhibition of 100 HRV strains by the compound at a concentration of 0.064 ug/ml. The class given is functional.
In test [7] the test system is rhinovirus A2. Kind of test: Anti-HRV activity against HRV serotype 2. As to conditions: Rhinovirus A. The class given is functional, organism-based, human rhinovirus type 2.
For another test, the system named is rhinovirus A45. Kind of test: Anti-HRV activity against HRV serotype 45. The class given is functional, organism-based. To be noted: Rhinovirus A.
The next test deals with rhinovirus B72. Briefly: Anti-HRV activity against HRV serotype 72. The class given is functional, organism-based. As to conditions: Rhinovirus B.
A further test has as its system rhinovirus B70. Briefly: Anti-HRV activity against HRV serotype 70. To be noted: Rhinovirus B. The class given is functional, organism-based.
The subject of a further test is rhinovirus A15. Briefly: Anti-HRV activity against HRV serotype 15. Format: functional, organism-based. To be noted: Rhinovirus A.

≈ marks a conversion by molar mass, not a printed value.

With `CCC/N=C/c1ccc(OCCC2CCN(c3ccc(Cl)nn3)CC2)cc1`, the values for the CC50 in the test on KB [1] and in the test on MRC5 were 30 mg/L (≈ 77.5 µM) and greater than 50 mg/L, respectively. Moreover, the values for the EC50 with rhinovirus A2 [2] and in the test with Human rhinovirus 1A were 6 mg/L (≈ 15.5 µM) and 4.12 mg/L (≈ 10.6 µM), respectively.

With `CCO/N=C/c1ccc(OCCC2CCN(c3ccc(Cl)nn3)CC2)cc1`, the EC50 in the test with rhinovirus B14 [3] was 0.002 mg/L (≈ 0.00514 µM); with Human rhinovirus 1A it was less than 0.16 mg/L. The CC50 in the test on KB [4] was 0.8 mg/L (≈ 2.06 µM); with MRC5, greater than 50 mg/L.

Consider `O=Cc1ccc(OCCC2CCN(c3ccc(Cl)nn3)CC2)cc1`, for which the CC50 in the test on KB [1] was 20 mg/L (≈ 57.8 µM); with MRC5, greater than 50 mg/L. Further, the EC50 in the test on rhinovirus A2 [2] was determined as 2 mg/L (≈ 5.78 µM); in the test on Human rhinovirus 1A, 9.72 mg/L (≈ 28.1 µM).

Take `CN/N=C/c1ccc(OCCC2CCN(c3ccc(Cl)nn3)CC2)cc1`: the values for the CC50 in the test on KB [1] and in the test on MRC5 were 10 mg/L (≈ 26.7 µM) and greater than 50 mg/L, respectively. Besides, the EC50 with rhinovirus A2 [2] was 2 mg/L (≈ 5.35 µM); with Human rhinovirus 1A, 1.01 mg/L (≈ 2.7 µM).

In the case of `CCO/N=C(\C)c1ccc(OCCC2CCN(c3ccc(C)nn3)CC2)cc1`, the EC50 with rhinovirus B14 [3] came out at 0.004 mg/L (≈ 0.0105 µM); with rhinovirus A2 [2], 0.01 mg/L (≈ 0.0261 µM). Besides, the CC50 in the test on KB [1] and in the test with KB [4] was greater than 1 mg/L in each case.

In the case of `CC(C)O/N=C/c1ccc(OCCC2CCN(c3ccc(Cl)nn3)CC2)cc1`, the results for the half-maximal effective concentration (EC50) with rhinovirus B14 [3] and with rhinovirus A2 [2] were 0.018 mg/L (≈ 0.0447 µM) and 0.02 mg/L (≈ 0.0496 µM), respectively. Further, the CC50 in the test with KB [1] amounted to 1 mg/L (≈ 2.48 µM); in the test on KB [4], 0.7 mg/L (≈ 1.74 µM).

As for `CCCO/N=C/c1ccc(OCCC2CCN(c3ccc(Cl)nn3)CC2)cc1`, the concentration for a half-maximal effect (EC50) in the test on rhinovirus B14 [3] was 0.01 mg/L (≈ 0.0248 µM); in the test on rhinovirus A2 [2], 0.004 mg/L (≈ 0.00993 µM). The CC50 in the test on KB [1] was greater than 1 mg/L; with KB [4], 0.4 mg/L (≈ 0.993 µM).

Take `Cc1ccc(N2CCC(CCOc3ccc(/C=N/O)cc3)CC2)nn1`: the EC50 in the test with rhinovirus B14 [3] was 0.062 mg/L (≈ 0.182 µM); in the test on rhinovirus A2 [2] it was greater than 0.25 mg/L. For the same molecule, the CC50 in the test on KB [1] and with KB [4] was greater than 0.25 mg/L in each case.

On to `CCOC(=O)c1ccc(OCCC2CCN(c3ccc(Cl)nn3)CC2)cc1`, for which the CC50 is 50 mg/L (≈ 128 µM) with KB [1] and greater than 50 mg/L in the test on MRC5. Also, the EC50 in the test with rhinovirus A2 [2] was less than 0.05 mg/L; in the test on Human rhinovirus 1A, less than 0.16 mg/L.

As for `Clc1ccc(N2CCC(CCOc3ccc(/C=N/OCc4ccccc4)cc3)CC2)nn1`, the EC50 with rhinovirus B14 [3] came out at 0.4 mg/L (≈ 0.887 µM); with rhinovirus A2 [2] it was 0.9 mg/L (≈ 2 µM). The CC50 in the test on KB [1] and in the test with KB [4] was 0.6 mg/L (≈ 1.33 µM) in each case.

Take `CO/N=C(\C)c1ccc(OCCC2CCN(c3ccc(C)nn3)CC2)cc1`: the EC50 in the test on rhinovirus B14 [3] came out at 0.023 mg/L (≈ 0.0624 µM); in the test with rhinovirus A2 [2], 0.08 mg/L (≈ 0.217 µM). Also, the CC50 with KB [1] and in the test on KB [4] was greater than 1 mg/L throughout.

Regarding `CO/N=C/c1ccc(OCCC2CCN(c3ccc(C)nn3)CC2)cc1`, the EC50 was determined as 0.004 mg/L (≈ 0.0113 µM) in the test on rhinovirus B14 [3] and 0.15 mg/L (≈ 0.423 µM) in the test on rhinovirus A2 [2]. For the same molecule, the CC50 in the test on KB [1] and in the test with KB [4] was greater than 1 mg/L each time.

With `CC/C(=N\OC)c1ccc(OCCC2CCN(c3ccc(Cl)nn3)CC2)cc1`, the EC50 with rhinovirus B14 [3] came to 0.2 mg/L (≈ 0.496 µM); with rhinovirus A2 [2] it was 0.4 mg/L (≈ 0.993 µM). For the same molecule, the CC50 in the test with KB [1] was greater than 1 mg/L; with KB [4] it was 0.6 mg/L (≈ 1.49 µM).

As for `CCC(=O)c1ccc(OCCC2CCN(c3ccc(Cl)nn3)CC2)cc1`, the CC50 is 7 mg/L (≈ 18.7 µM) in the test on KB [1] and greater than 50 mg/L with MRC5. The EC50 was 0.6 mg/L (≈ 1.6 µM) in the test on rhinovirus A2 [2] and less than 0.16 mg/L with Human rhinovirus 1A.

Consider `NNC(=O)c1ccc(OCCC2CCN(c3ccc(Cl)nn3)CC2)cc1`, for which the CC50 with KB [1] was 20 mg/L (≈ 53.2 µM); in the test on MRC5, greater than 50 mg/L. The EC50 in the test on rhinovirus A2 [2] is 4 mg/L (≈ 10.6 µM); with Human rhinovirus 1A it was 8.52 mg/L (≈ 22.7 µM).

As for `C=CCO/N=C/c1ccc(OCCC2CCN(c3ccc(Cl)nn3)CC2)cc1`, the half-maximal effective concentration (EC50) in the test with rhinovirus B14 [3] and in the test with rhinovirus A2 [2] was 0.006 mg/L (≈ 0.015 µM) each time. The results for the CC50 with KB [1] and in the test on KB [4] were 0.5 mg/L (≈ 1.25 µM) and 0.4 mg/L (≈ 0.998 µM), respectively.

In the test on KB [1], `CC(C)S(=O)(=O)n1c(N)nc2ccc(/C(=N/O)c3ccccc3)cc21` [ENVIROXIME] came in with a CC50 of 2 mg/L (≈ 5.58 µM). Besides, the EC50 in the test with rhinovirus A2 [2] turned out to be 0.009 mg/L (≈ 0.0251 µM).

As for `CCOC(=O)c1ccc(OCCC2CCN(c3ccc(C)nn3)CC2)cc1` [PIRODAVIR], the EC50 in the test on rhinovirus B14 [5] worked out at 0.00365 mg/L (≈ 0.00988 µM); in the test on rhinovirus A39 it was 0.0018 mg/L (≈ 0.00487 µM); in the test with rhinovirus B86 it was 0.00956 mg/L (≈ 0.0259 µM); in the test on rhinovirus B14 [3], 0.0016 mg/L (≈ 0.00433 µM); with rhinovirus A51, 0.00521 mg/L (≈ 0.0141 µM); in the test with rhinovirus A16, 0.0152 mg/L (≈ 0.0412 µM). In addition, the EC50 was 0.00437 mg/L (≈ 0.0118 µM) in the test on rhinovirus A59; 0.00374 mg/L (≈ 0.0101 µM) in the test on rhinovirus A29; 0.0057 mg/L (≈ 0.0154 µM) in the test on rhinovirus A89; 0.00205 mg/L (≈ 0.00555 µM) with rhinovirus A9; 0.00472 mg/L (≈ 0.0128 µM) with rhinovirus A85; less than 0.16 mg/L with Human rhinovirus 1A. Also, the EC50 was 0.00083 mg/L (≈ 0.00225 µM) in the test on rhinovirus A63; 0.00277 mg/L (≈ 0.0075 µM) with rhinovirus A2 [7]; greater than 5 mg/L in the test on rhinovirus A45; 0.0348 mg/L (≈ 0.0941 µM) in the test with rhinovirus B72; 0.00214 mg/L (≈ 0.00579 µM) in the test on rhinovirus B70; 0.00702 mg/L (≈ 0.019 µM) in the test on rhinovirus A15. In addition, the values for the CC50 in the test with KB [6] and with MRC5 were greater than 1 mg/L and greater than 50 mg/L, respectively. In addition, in the test with Human rhinovirus sp., 0.064 µg/mL produced 80% inhibition.

Turning to `Cc1cc(CCCOc2c(C)cc(-c3noc(C(F)(F)F)n3)cc2C)on1` [PLECONARIL], the EC50 with rhinovirus B14 [5] came out at 0.0313 mg/L (≈ 0.0821 µM); in the test with rhinovirus A39, 0.0449 mg/L (≈ 0.118 µM); with rhinovirus B86 it was 0.07 mg/L (≈ 0.184 µM); with rhinovirus A51 it was 0.0304 mg/L (≈ 0.0797 µM); with rhinovirus A16 it was 0.108 mg/L (≈ 0.283 µM); in the test with rhinovirus A59, 0.387 mg/L (≈ 1.02 µM). The EC50 with rhinovirus A29 turned out to be 0.0454 mg/L (≈ 0.119 µM); with rhinovirus A89, 0.0293 mg/L (≈ 0.0769 µM); in the test with rhinovirus A9, 0.0372 mg/L (≈ 0.0974 µM); in the test with rhinovirus A85, 0.034 mg/L (≈ 0.0892 µM); in the test with rhinovirus A63, 0.0623 mg/L (≈ 0.163 µM); in the test with rhinovirus A2 [7], 0.0265 mg/L (≈ 0.0694 µM). Also, the EC50 is 1.91 mg/L (≈ 5 µM) in the test with rhinovirus A45, 0.469 mg/L (≈ 1.23 µM) with rhinovirus B72, 0.0539 mg/L (≈ 0.141 µM) in the test with rhinovirus B70 and 0.0698 mg/L (≈ 0.183 µM) with rhinovirus A15.
